From paper PMC3966493 (Chemistry & biology, 2013) come the findings set out here.

Ends that are not written are not given here. * marks the point of attachment. FITC = O=C1OC2(c3ccc(O)cc3Oc3cc(O)ccc32)c2ccc(NC(=S)*)cc21

The target in assay [1] is T1, EphA4 LBD (Homo sapiens, UniProt P54764). The experiment in a line: Protein NMR 2D [15N,1H]-HSQC chemical shift perturbation / titration. Type of assay: binding. As to conditions: for binding of individual side-chain fragments by 2D HSQC: perturbations observable only at higher ligand concentrations (3 mM). In short, it runs like this:
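15N-labelled EphA4 LBD (M9 medium with (15NH4)2SO4) at 50 µM was used. 2D [15N,1H]-HSQC spectra (32 scans, 2,048 × 128 complex points, 300 K) were recorded with and without test compound. Shifts were computed as Δδ = √[(Δ1H)² + (0.17·Δ15N)²]. For Kd, compound was titrated stepwise and Δδ was fitted to a quadratic binding equation.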

Assay [2] concerns the target T1, EphA4 LBD. Put plainly: Fluorescence polarization assay. Conditions: 5 µM FITC-KYL, 2 µM EphA4 LBD. Type of assay: binding. The method in brief:
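Human EphA4 LBD (residues 29–209), His-tag purified from E. coli Rosetta-gami (DE3), at 2 µM final, was preincubated 10 min at room temperature with varying test compound in PBS pH 7.2. N-terminally FITC-labelled KYL peptide (5 µM final) was added. After 30 min at room temperature, polarization (mP) was read at ex/em 480/535 nm. Unlabelled KYL served as positive control, DMSO as negative.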
On the technique in general: Fluorescence polarisation rises when a labelled molecule tumbles more slowly, as on binding a larger partner.

Assay [3] deals with human EphA4 ligand-binding domain (residues 29-209) (human, UniProt P54764 29-209). Put plainly: fluorescence polarisation.
Chain of human EphA4 ligand-binding domain (residues 29-209) (P54764 29-209): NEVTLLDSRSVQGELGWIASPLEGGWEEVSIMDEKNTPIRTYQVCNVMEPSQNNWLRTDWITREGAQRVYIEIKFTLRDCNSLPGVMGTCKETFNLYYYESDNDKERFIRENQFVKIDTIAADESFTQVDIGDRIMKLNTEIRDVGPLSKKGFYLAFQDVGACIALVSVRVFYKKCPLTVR

T1 sequence (P54764 29-209): as above

Consider `Cc1c[nH]c2ccccc12` [3-methylindole], for which the “binding of individual side-chain fragments by 2D HSQC” value on EphA4 LBD [1] is recorded as “weak binding affinities”. On to KYLP, for which, in the assay with EphA4 LBD [2], the “IC50 by FPA” value was “inactive”. In addition, the “binding by 2D [15N,1H]-HSQC chemical shift perturbation” value with EphA4 LBD [1] (50 µM EphA4 LBD, 100 µM compound) is “inactive”. As to `Cc1ccc(Cl)cc1` [4-chlorotoluene], the “binding of individual side-chain fragments by 2D HSQC” value at EphA4 LBD [1] was “weak binding affinities”. In the case of {FITC}-KYLPYWPVLSSL [FITC-labeled KYL peptide], the binding result in assay [3] is recorded as “binds”.
